Published values from different studies.
Protocols differ between the studies behind these lines.
Effect on: cell growth or viability

SMILES	cell line	test	conditions	endpoint	value
CC[C@H](C)[C@@H]([C@@H](CC(=O)N1CCC[C@H]1[C@H](OC)[C@@H](C)C(=O)N[C@H](C)[C@@H](O)c1ccccc1)OC)N(C)C(=O)[C@@H](NC(=O)[C@@H](NC)C(C)C)C(C)C	L02	CCK-8	–	IC50	25.3 nM
O=C(NCc1ccccc1)c1cn(Cc2ccc(C(F)(F)F)cc2)c2ccc(Oc3ccccc3)cc2c1=O	HCC1419	–	72 h	CC50	> 50000 nM
CCOc1ccccc1-n1c(CN2CCNCC2)nc2ccc(F)cc2c1=O	PANC-1	ATP luminescence	72 h	IC50	40 nM
N.N.[Cl][Pt][Cl]	REH	ATP luminescence	72 h	IC50	780 nM
O=C1c2ccccc2-c2c3c(cc4ccnc1c24)OCO3	MOLT-3	XTT	75 h	IC50	7900 nM
Cc1ncsc1-c1ccc([C@H](C)NC(=O)[C@@H]2C[C@@H](O)CN2C(=O)[C@@H](c2cc(N3CCC(CN4CCC(OC5CC(Oc6cc(N7C8CCC7CN(c7cc(-c9ccccc9O)nnc7N)C8)ccn6)C5)CC4)CC3)no2)C(C)C)cc1 (some centres unmarked)	NCI-H1944	ATP luminescence	7 days	IC50	20.3 nM
CC[C@@]1(O)C(=O)OCc2c1cc1n(c2=O)Cc2cc3ccccc3nc2-1	PANC-1	SRB	48 h	IC50	157 nM
COc1cnc(OC)n2nc(NS(=O)(=O)c3c(OCC(F)F)cccc3C(F)(F)F)nc12	L02	CCK-8	1.56 µM, 72 h	inhibition	0%
